Data published in ChEMBL document CHEMBL1250451, “Mechanistic insights into a Ca2+-dependent family of alpha-mannosidases in a human gut symbiont” (Nat Chem Biol, 2010).

Tests used:
Type in all cases: protein assay
[1] = target: T1, Alpha-1,2-mannosidase (BT_2199) (Bacteroides thetaiotaomicron, UniProt Q8A5N9); experiment: Inhibition of Bacteroides thetaiotaomicron GH92 alpha-mannosidase 2199 assessed as reduction of mannose release using 4NP-mannopyranoside substrate
T1 sequence (Q8A5N9 whole entry): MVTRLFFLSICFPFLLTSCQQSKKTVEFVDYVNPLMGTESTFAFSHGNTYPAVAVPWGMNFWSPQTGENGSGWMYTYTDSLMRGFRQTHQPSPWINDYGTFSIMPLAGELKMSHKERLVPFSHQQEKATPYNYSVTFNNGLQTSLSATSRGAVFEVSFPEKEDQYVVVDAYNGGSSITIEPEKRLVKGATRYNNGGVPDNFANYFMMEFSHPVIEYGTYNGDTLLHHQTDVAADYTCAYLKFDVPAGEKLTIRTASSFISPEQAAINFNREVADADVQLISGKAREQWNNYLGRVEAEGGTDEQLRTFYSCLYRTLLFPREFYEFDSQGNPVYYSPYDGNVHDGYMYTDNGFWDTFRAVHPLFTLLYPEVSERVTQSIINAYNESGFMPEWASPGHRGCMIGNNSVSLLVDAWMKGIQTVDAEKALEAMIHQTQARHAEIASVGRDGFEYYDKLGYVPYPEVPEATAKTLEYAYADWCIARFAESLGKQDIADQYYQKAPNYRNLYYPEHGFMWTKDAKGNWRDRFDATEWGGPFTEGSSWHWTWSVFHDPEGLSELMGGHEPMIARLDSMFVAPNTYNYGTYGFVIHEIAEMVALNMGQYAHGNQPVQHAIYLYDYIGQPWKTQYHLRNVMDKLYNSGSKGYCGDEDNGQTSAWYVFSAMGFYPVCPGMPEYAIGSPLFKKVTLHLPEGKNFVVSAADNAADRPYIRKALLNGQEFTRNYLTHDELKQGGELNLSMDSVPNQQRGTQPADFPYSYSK
Procedure, shortened: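 Recombinant enzymes expressed in E. coli. Bt3990 was purified by IMAC, anion exchange and size exclusion; Bt2199 by IMAC only. Ki was measured with at least five inhibitor concentrations at a substrate concentration ≪ Km for each enzyme. Ki was taken as the x-axis intercept of a plot of […] against inhibitor concentration.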

[2] = substrate: O=[N+]([O-])c1ccc(O[C@H]2O[C@H](CO)[C@@H](O)[C@H](O)[C@@H]2O)cc1; experiment: Activity of Bacteroides thetaiotaomicron GH92 alpha-mannosidase GH92 alpha-mannosidase 3773 assessed as mannose release after 16 hrs by HPLC
[3] = substrate: O=[N+]([O-])c1ccc(O[C@H]2O[C@H](CO)[C@@H](O)[C@H](O)[C@@H]2O)cc1; experiment: Ratio of Kcat to Km for Bacteroides thetaiotaomicron GH92 alpha-mannosidase GH92 alpha-mannosidase 3773 assessed as mannose release after 16 hrs by HPLC
[4] = substrate: O=[N+]([O-])c1ccc(O[C@H]2O[C@H](CO)[C@@H](O)[C@H](O)[C@@H]2O)cc1; experiment: Ratio of Kcat to Km for Bacteroides thetaiotaomicron GH92 alpha-mannosidase GH92 alpha-mannosidase 1769 assessed as mannose release after 16 hrs by HPLC
[5] = substrate: O=[N+]([O-])c1ccc(O[C@H]2O[C@H](CO)[C@@H](O)[C@H](O)[C@@H]2O)cc1; experiment: Activity of Bacteroides thetaiotaomicron GH92 alpha-mannosidase GH92 alpha-mannosidase 1769 assessed as mannose release after 16 hrs by HPLC
[6] = substrate: O=[N+]([O-])c1ccc(O[C@H]2O[C@H](CO)[C@@H](O)[C@H](O)[C@@H]2O)cc1; experiment: Ratio of Kcat to Km for Bacteroides thetaiotaomicron GH92 alpha-mannosidase GH92 alpha-mannosidase 2629 assessed as mannose release after 16 hrs by HPLC
[7] = substrate: O=[N+]([O-])c1ccc(O[C@H]2O[C@H](CO)[C@@H](O)[C@H](O)[C@@H]2O)cc1; experiment: Activity of Bacteroides thetaiotaomicron GH92 alpha-mannosidase GH92 alpha-mannosidase 2629 assessed as mannose release after 16 hrs by HPLC
[8] = substrate: O=[N+]([O-])c1ccc(O[C@H]2O[C@H](CO)[C@@H](O)[C@H](O)[C@@H]2O)cc1; experiment: Activity of Bacteroides thetaiotaomicron GH92 alpha-mannosidase GH92 alpha-mannosidase 3527 assessed as mannose release after 16 hrs by HPLC
[9] = substrate: O=[N+]([O-])c1ccc(O[C@H]2O[C@H](CO)[C@@H](O)[C@H](O)[C@@H]2O)cc1; experiment: Ratio of Kcat to Km for Bacteroides thetaiotaomicron GH92 alpha-mannosidase GH92 alpha-mannosidase 3527 assessed as mannose release after 16 hrs by HPLC
[10] = substrate: O=[N+]([O-])c1ccc(O[C@H]2O[C@H](CO)[C@@H](O)[C@H](O)[C@@H]2O)cc1; experiment: Ratio of Kcat to Km for Bacteroides thetaiotaomicron GH92 alpha-mannosidase GH92 alpha-mannosidase 2111 assessed as mannose release after 16 hrs by HPLC
[11] = substrate: O=[N+]([O-])c1ccc(O[C@H]2O[C@H](CO)[C@@H](O)[C@H](O)[C@@H]2O)cc1; experiment: Activity of Bacteroides thetaiotaomicron GH92 alpha-mannosidase GH92 alpha-mannosidase 2111 assessed as mannose release after 16 hrs by HPLC

Molecule: O=C1N[C@@H]2[C@@H](O)[C@@H](O)[C@H](O)[C@@H](CO)N2C1=O [KIFUNENSINE]
- Ki [1]: 230 µM

B1: Alpha-1,2-mannosidase, putative (BT_3773) (Bacteroides thetaiotaomicron), Q8A193 (protein)
chain: MNAFKLLMAASCFLGLATSGVAKQDYSKSEGLLQYVDPYIGSGFHGHVFVGTSVPYGMVQLGPNNIHKGWDWCSGYHYSDSILIGFSHTHLSGTGCTDLGDILIMPLNEIRTPRGNQDDIRDGYASKYSHDNEIARPEYYSLILDRYNIKAELTATDRVGFHRYTYPEGKPVSILIDLREGNGSNAYDSYIRKVDDYTVEGYRYVRGWSPSRKVYFVLKSDQKIEKFTAYDDNTPKLWDQLKVESVKSVLTFGNVKEVKIKVAISSVSCDNAAMNLQAELSHWDFDKVVKMSSDRWNKQLDKMTVESDDEAAKRVFYTAHYHTMIAPTLYCDVNGEYRGMNDMIYTDPKKANYTTLSLWDTYRALNPLMTIIQPEMVDNVINSMLSIYRQQDKLPIWPLMSGETNCMPGYSSVPVIADAYLKGFTGFDAEEALTAMKATATYEGQNGVPYVMAKGYIPADKIHEATSIAMEYAVDDWGIAAMAQKMGKTADYETFSKRAHYYKNYFDSSIHFIRPKLEDGSWRTPYDPARSIHGVGDFCEGNGWQYTFFAPQDPYGLISLFGGDKPFTSKLDSFFTNNDSMGEGASSDITGLIGQYAHGNEPSHHIAYLYTYAGEQWKTAEKVRFIMSDFYTDQPDGIIGNEDCGQMSAWYLLSAMGFYQVNPSDGVFAFGSPRFKKIEVKVRGGKVFTVEAPNNSKDNIYIQKVYLNGKPYHKSYITYDDIINGSTLKFEMGKKPAKNFGKASANRPIVLNK
- Km [2]: Not Active
- kcat [2]: Not Active
- kcat/Km [3]: Not Active

B2: Alpha-1,2-mannosidase (BT_1769) (Bacteroides thetaiotaomicron), Q8A6V7 (protein)
chain: MKLTHILASAAIISTLSACNGSLQTADRTPVDYVNPYIGNISHLLVPTFPTIQLPNSMLRVYPERADYTSELLKGLPLIVTNHRERSAFNFSPYQGEKLRPVITYNYDNEHITPYSFDVELDDNRMKAEYALSHQSAIYRITYEADKPAYLIVNSRNGSIHANENFISGRQQLNDNTNVYVYIEAQEKPISAGILENGTIETSKDNAEGANACAAWRFADGTTTVNLRYGISFISEEQAEKNLHRELKDYNIKALAEAGRQIWNETLGRIQVEGGTEDDKTVFYSSFYRTFERPICMSEGGRYFSAFDGKVHEDNGTPFYTDDWIWDTYRAAHPLRTLIDQQKEEDIIASYLRMAEQMGNMWMPTFPEVTGDTRRMNSNHAVATVADALAKGLKVDTAKAYEACRKGIEEKTLAPWSGAPAGWLDNFYRENGYIPALRVDEPENDPNVHPFEKRQPVAVTLGTSYDQWCLSRIAQALNKKEEAEYYLKCSYNYRNLYNKETAFFHPKDKEGQWIEPFDYRFPGGMGAREYYGENNGWVYRWDVPHNVADLISLMGGNEQFIANLDRTFTEPLGRSKYAFYAKLPDHTGNVGQFSMANEPSLHVPYLYNYAGQPWKTQKRIRQMLKTWFRNDLMGIPGDEDGGGMTSFVVFSSLGFYPVTPGLPAYTIGSPLFTDAKIRLSNGAVFEIEAKNASTDNKYIQSATLNGKEWNKSWFSHDDLMSGGKLVLVMGNKPNKTWASGAEDVPPSLEIK
- kcat/Km [4]: Not Active
- Km [5]: Not Active
- kcat [5]: Not Active

B3: Alpha-1,2-mannosidase (BT_2629) (Bacteroides thetaiotaomicron), Q8A4H0 (protein)
chain: MKTHFSFKHLLFLGGAVLYSLQSSAVKNPVDYVSTLIGTQSKFELSTGNTYPATALPWGMNFWTPQTGKMGDGWAYTYDADKIRGFKQTHQPSPWMNDYGQFAIMPITGGLVFDQDRRASWFSHKAEVAKPYYYKVYLADHDVTTELAPTERAVMFRFTYPETKNAYVIVDAFDKGSYVKVIPEENKIIGYSTKNSGGVPENFKNYFVIQFDKPFTFVSTVFENNILPNETEAKGNHTGAVIGFATKKGEIVHARVASSFISPEQAELNLKELGKNSFDQLVANGREIWNREMSKIEIEDDNIDNLRTFYSCLYRSMLFPRSFYEIDAKGQVMHYSPYNGEVRPGYMFTDTGFWDTFRCLFPFLNLMYPSMNQKMQEGLVNTYKESGFLPEWASPGHRDCMVGNNSASVVADAYIKGLRGYDIETLWEALKHGANAHLRGTASGRLGYESYNQLGYVANNIGIGQNVARTLEYAYNDWAIYTLGKKLGKPENEIDIYKKHALNYKNVYHPERKLMVGKDNKGVFNPNFDAVDWSGEFCEGNSWHWSFCVFHDPQGLINLMGGKKEFNAMMDSVFVISGKLGMESRGMIHEMREMQVMNMGQYAHGNQPIQHMVYLYNYSSEPWKAQYWIREIMNKLYTAGPDGYCGDEDNGQTSAWYVFSALGFYPVCPGTDEYIIGTPLFKSAKLHLENGKTITIKADNNQLDNRYIKEMKVNGKSQTRNFLTHDQLIKGANIQFQMSPVPNKQRGTTEKDVPYSLSFE
- kcat/Km [6]: Not Active
- Km [7]: Not Active
- kcat [7]: Not Active

B4: Alpha-1,2-mannosidase (BT_3527) (Bacteroides thetaiotaomicron), Q8A1Y1 (protein)
chain: MKKLALLAFTLFSAWNMDAKTITGPVDYVSPLVGTQSKHALSTGNTYPAIALPWGMNFWVPQTGKMGDGWAYTYDADKIRGFKQTHQPSPWINDYGQFSIMPITGKAVFDQDQRASWFSHKAETATPYYYKVYLADHDVVTEIAPTERAAAFRFTFPENDHSYVVVDAFDNGSFVKVIPSENKIIGYTTKNSGGVPANFKNYFVLEFDKPFTYTAAVANGNIDTNKLEANDKHAGALIGFKTRKGEQVNVRVASSFISPEQAELNLKELGKDNIDQIAAKGRKVWNDVLGRIEVEDDDIDHLRTFYSCLYRSVLFPRSFYEIDAKGDIVHYSPYNGEVLPGYMFTDTGFWDTFRCLFPFLNLMYPSMNMKMQEGLVNTYKESGFLPEWASPGHRGCMVGNNSASVVADAYLKGLKGYDIETLWEAVKHGANAVHPQVSSTGRLGYDYYNKLGYVPYNVGINENAARTLEYAYNDWCIYQLGKALNKPKKEIEIFAKRAMNYKNLYDPEHKLMRGKNEDGKFQSPFNPLKWGDAFTEGNSWHYTWSVFHDPQGLIDLMGGKDGFNQMMDSVFILPPVFDDSYYGGVIHEIREMQIMNMGNYAHGNQPIQHMLYMYNYSGQPWKAQHWIREVMDKLYTPAPDGYCGDEDNGQTSAWYVFSAMGFYPVCPGTDEYILGTPYFKQMKLHLENGKTVTISAPNNGDDKRYISSMTLNGKDHTKNYVTHEDLMNGASITFKMDSKPNEQRGTKETDFPYSFSNEFKKKK
- Km [8]: Not Active
- kcat [8]: Not Active
- kcat/Km [9]: Not Active

B5: Alpha-1,2-mannosidase (BT_2111) (Bacteroides thetaiotaomicron), Q8A5X5 (protein)
chain: MKRIPLSLFTFLFLLSGLCAAPTKTVWQIGEKNHSASELALSPDKYKEFLANDFGWEDRFYIIGLSSPQKDFPYVLPGPADHWGGTSYTAGIRTHVLNILFGMKEVPETDSWKLIIDLLDTHHELPALFKITINGKSWKYALPKGSGKSIDGDYSQIKPHTIEIPLNSGVIRKGSNSIALTSLEGSWILFDDIRLMGPDNAELNEVNKSVYLRDVKAADFQTTSPVAQPLLVDIEHLSGHPLLEVKVDGKKILEQRLEKGRYILEAPMPVVKSPKTSHYIISADGAILDKGMIRRAPHNTITLADYIDTRMGTAHSRWMIAPGTWMPFSMVKLSPDNQDSGWQSGYDPSFESIGTFSHIHEWTMAGLGIMPANGPLKTEIGSQSSLVKDANSYRSAIDKTSEETKVGYYKVDLTDYQIKAELTATSRCGFQRYTYPQDKDARVMIDLKIPSEYDYQIVEGSVKQTGARRIEGFSKQLSKNVWSADADQNYTIYFVIEFNKDIKKFGGWHDHTLWETDTMTAHYPQRFGCYAEFDTTDHPEVMVRSGISYVDMAGASNNLSNEITEPFGWNFEAVHKHQSDSWNNILNRVRIYSNDYREKVRFYTNLYRAFCRNTFSDADRRWVDAAGNIQKLDDPDAVALGCDAFWNTFWNLNQVWNLIAPEWSSRWVKSQLAMYDANGWLAKGPSGMKYIPVMVGEHEIPLLVSTYQMGIRNYDAEKMFRAIVKMQTTPAQRVANGFAGNRDLETYLQHQYVPADKGRFSNTLEYSYDDWTVSQLAKALGKEEYYRTFSNRGNWWKNAINPATGYAQMRYSNGEWEKNFDPFKSGANHHYVEGNAWQLTFFVPQNVPALTEIIGKELFIDRLSWGFKASEPWRYNAPGDQYWDFPVVQGNQQSMHFAFLFNWAGQPWQTQRWSRSIIDRYYGFDTSNAYLGDEDQGQMSAWFVMAALGLFQTDGGCNAEPVYELGSPLFEKIKIDLGKHFGRGKQFIIKASNTSRENKYIQSAKLNGKKLNSFKFPAKELLKGGTLELEMGDRPNKNWGIK
- kcat/Km [10]: Not Active
- Km [11]: Not Active
- kcat [11]: Not Active
